Source: ChEMBL document CHEMBL4808214, “Structure-activity relationship studies in substituted sulfamoyl benzamidothiazoles that prolong NF-κB activation” (Bioorg Med Chem, 2021)

Key:
[1] = target: Nuclear factor NF-kappa-B complex (Homo sapiens) (UniProt Q00653+P19838+Q04206); assay: Activation of NF-kappaB in human THP1-Blue NF-kappaB cells co-expressing NFkappaB-inducible SEAP assessed as increase in SEAP activity at 5 uM measured after 20 hrs by quanti-blue based colorimetric assay relative to control; type: cell-based; conditions: filed as activator
Chain of Nuclear factor NF-kappa-B complex (Homo sapiens) (P19838 whole entry, looked up): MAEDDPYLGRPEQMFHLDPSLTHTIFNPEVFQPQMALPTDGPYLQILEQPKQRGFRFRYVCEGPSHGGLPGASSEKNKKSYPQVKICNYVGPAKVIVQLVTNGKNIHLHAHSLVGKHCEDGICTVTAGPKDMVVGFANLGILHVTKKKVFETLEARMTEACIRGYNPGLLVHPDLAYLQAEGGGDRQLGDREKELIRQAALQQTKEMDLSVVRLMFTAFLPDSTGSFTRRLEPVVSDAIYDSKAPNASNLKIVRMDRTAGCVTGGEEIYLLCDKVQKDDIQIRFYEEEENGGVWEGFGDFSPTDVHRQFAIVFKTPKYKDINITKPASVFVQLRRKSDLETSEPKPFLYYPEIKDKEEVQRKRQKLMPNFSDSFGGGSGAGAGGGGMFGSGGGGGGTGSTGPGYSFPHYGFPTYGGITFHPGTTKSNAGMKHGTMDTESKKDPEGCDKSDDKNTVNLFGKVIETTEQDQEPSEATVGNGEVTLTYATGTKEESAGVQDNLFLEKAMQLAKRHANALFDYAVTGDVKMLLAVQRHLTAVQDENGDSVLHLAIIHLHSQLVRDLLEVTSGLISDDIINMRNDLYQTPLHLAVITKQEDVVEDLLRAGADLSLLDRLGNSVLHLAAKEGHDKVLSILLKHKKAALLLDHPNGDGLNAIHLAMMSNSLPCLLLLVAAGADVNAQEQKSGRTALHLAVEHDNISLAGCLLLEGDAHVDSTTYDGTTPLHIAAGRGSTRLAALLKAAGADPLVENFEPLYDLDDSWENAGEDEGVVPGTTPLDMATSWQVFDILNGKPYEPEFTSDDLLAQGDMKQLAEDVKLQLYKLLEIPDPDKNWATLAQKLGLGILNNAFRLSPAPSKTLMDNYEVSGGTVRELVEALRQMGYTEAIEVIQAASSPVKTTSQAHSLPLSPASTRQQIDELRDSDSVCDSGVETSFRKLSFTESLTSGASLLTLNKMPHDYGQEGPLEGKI
Chain of Nuclear factor NF-kappa-B complex (Homo sapiens) (Q00653 whole entry, looked up): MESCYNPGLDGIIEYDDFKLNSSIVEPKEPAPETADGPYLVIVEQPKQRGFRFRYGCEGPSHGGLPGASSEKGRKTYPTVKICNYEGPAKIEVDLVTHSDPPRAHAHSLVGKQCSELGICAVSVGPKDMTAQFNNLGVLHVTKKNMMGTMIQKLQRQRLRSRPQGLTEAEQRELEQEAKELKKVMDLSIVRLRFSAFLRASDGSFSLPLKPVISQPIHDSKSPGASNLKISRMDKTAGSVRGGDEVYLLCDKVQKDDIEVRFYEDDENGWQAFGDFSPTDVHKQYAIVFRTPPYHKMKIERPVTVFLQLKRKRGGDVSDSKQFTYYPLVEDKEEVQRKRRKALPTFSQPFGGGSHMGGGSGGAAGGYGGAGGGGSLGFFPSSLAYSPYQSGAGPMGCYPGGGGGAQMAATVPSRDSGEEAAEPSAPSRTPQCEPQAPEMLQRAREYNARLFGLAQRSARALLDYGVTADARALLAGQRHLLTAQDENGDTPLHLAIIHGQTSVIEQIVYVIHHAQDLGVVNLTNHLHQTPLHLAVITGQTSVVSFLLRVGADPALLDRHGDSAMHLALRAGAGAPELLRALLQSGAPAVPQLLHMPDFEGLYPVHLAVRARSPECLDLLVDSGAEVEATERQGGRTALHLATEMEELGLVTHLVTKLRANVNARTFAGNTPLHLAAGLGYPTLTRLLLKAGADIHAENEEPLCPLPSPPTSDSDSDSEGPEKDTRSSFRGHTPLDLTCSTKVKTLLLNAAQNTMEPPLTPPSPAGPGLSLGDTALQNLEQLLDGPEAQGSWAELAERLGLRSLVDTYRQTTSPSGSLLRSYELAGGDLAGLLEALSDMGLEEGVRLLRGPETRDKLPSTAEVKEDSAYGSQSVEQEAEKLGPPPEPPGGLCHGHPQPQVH
Chain of Nuclear factor NF-kappa-B complex (Homo sapiens) (Q04206 whole entry, looked up): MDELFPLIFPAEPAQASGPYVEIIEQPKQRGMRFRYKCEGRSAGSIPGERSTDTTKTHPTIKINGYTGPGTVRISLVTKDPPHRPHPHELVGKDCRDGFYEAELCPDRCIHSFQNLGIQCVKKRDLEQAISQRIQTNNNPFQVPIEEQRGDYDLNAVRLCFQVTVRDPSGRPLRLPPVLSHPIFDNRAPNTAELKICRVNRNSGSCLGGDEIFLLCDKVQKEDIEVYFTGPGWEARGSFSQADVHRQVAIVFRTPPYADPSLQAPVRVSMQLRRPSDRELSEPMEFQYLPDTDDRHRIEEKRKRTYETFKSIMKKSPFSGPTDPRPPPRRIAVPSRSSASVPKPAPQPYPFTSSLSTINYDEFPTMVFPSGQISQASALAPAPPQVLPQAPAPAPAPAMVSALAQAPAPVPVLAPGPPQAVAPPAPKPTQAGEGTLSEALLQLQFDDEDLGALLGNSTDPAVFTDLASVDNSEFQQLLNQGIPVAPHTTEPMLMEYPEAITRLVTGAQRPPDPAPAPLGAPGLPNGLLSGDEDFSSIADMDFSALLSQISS
Method in brief: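 THP1-Blue NF-κB reporter cells plated at 10^5/well in RPMI with 10% FBS, penicillin/streptomycin and Normocin. Compound added at 5 μM final (0.5% DMSO), then incubated 20 h. Secreted SEAP in the supernatant was read colorimetrically with QuantiBlue at 630 nm. Two-point normalization set vehicle (0.5% DMSO) as 100% and a reference activator as 200%.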

THP-1 = assay: Cytotoxicity against human THP-1 cells assessed as cell viability at 5 uM measured after 18 hrs by MTT assay relative to control; type: cell-based; conditions: thp-1, 18 h
Method in brief: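 THP-1 cells were plated at 10^5/well in RPMI with 10% FBS and penicillin/streptomycin, then given compound at 5 μM final (0.5% DMSO) for 18 h. MTT at 0.5 mg/mL was added for 4–6 h, followed by SDS/HCl lysis buffer overnight. Absorbance was read at 570 nm against a 650 nm reference. Viability was normalized to DMSO as 100%.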

Activity [1] [%] | SMILES | Activity (THP-1) [%]
117 | CCCCCc1sc(NC(=O)c2ccc(S(=O)(=O)N3CCCCC3)cc2)nc1-c1cc(C)ccc1C | 108
223 | Cc1ccc(C)c(-c2csc(NC(=O)c3ccc(S(=O)(=O)N4CCCCC4)c(Cl)c3)n2)c1 | 88
102 | CCOc1sc(NC(=O)c2ccc(S(=O)(=O)N3CCCCC3)cc2)nc1-c1cc(C)ccc1C | 104
203 | CCc1ccc(C)c(-c2csc(NC(=O)c3ccc(S(=O)(=O)N4CCCCC4)cc3)n2)c1 | 102
114 | Cc1ccc2c(c1)-c1nc(NC(=O)c3ccc(S(=O)(=O)N4CCCCC4)cc3)sc1CC2 | 95
99 | CCN(CC)c1sc(NC(=O)c2ccc(S(=O)(=O)N3CCCCC3)cc2)nc1-c1cc(C)ccc1C | 94
101 | Cc1ccc(C)c(Cc2csc(NC(=O)c3ccc(S(=O)(=O)N4CCCCC4)cc3)n2)c1 | 100
179 | Cc1cccc(-c2csc(NC(=O)c3ccc(S(=O)(=O)N4CCCCC4)cc3)n2)c1C | 103
125 | Cc1ccc(C)c(-c2csc(NC(=O)c3ccc(S(=O)(=O)N4CCCCC4)c(N)c3)n2)c1 | 92
99 | Cc1ccc(C)c(-c2nc(NC(=O)c3ccc(S(=O)(=O)N4CCCCC4)cc3)sc2N2CCCCC2)c1 | 89
99 | Cc1ccc(C)c(-c2csc(C(=O)Nc3ccc(S(=O)(=O)N4CCCCC4)cc3)n2)c1 | 91
99 | Cc1ccc(C)c(-c2c[nH]c(NC(=O)c3ccc(S(=O)(=O)N4CCCCC4)cc3)n2)c1 | 51
207 | Cc1ccc(Br)cc1-c1csc(NC(=O)c2ccc(S(=O)(=O)N3CCCCC3)cc2)n1 | 91
109 | CCCCc1sc(NC(=O)c2ccc(S(=O)(=O)N3CCCCC3)cc2)nc1-c1cc(C)ccc1C | 129
112 | CCCC#Cc1sc(NC(=O)c2ccc(S(=O)(=O)N3CCC(CCC)CC3)cc2)nc1-c1cc(C)ccc1C | 102
127 | Cc1ccc(C)c(-c2csc(NC(=O)c3ccc(S(=O)(=O)N4CCCCC4)cc3Cl)n2)c1 | 87
133 | Cc1ccc(C)c(-c2nc(NC(=O)c3ccc(S(=O)(=O)N4CCCCC4)cc3)sc2Br)c1 | 84

Activity [1] [%] | SMILES | Activity (THP-1) [%]
99 | Cc1ccc(C)c(-c2cnc(NC(=O)c3ccc(S(=O)(=O)N4CCCCC4)cc3)s2)c1 | 101
101 | C#Cc1ccc(C)c(-c2csc(NC(=O)c3ccc(S(=O)(=O)N4CCCCC4)cc3)n2)c1 | 92
98 | Cc1ccc(-c2csc(NC(=O)c3ccc(S(=O)(=O)N4CCCCC4)cc3)n2)c(C)c1 | 102
179 | CCc1sc(NC(=O)c2ccc(S(=O)(=O)N3CCCCC3)cc2)nc1-c1cc(C)ccc1C | 104
209 | Cc1ccc(C)c(-c2csc(NC(=O)c3ccc(S(=O)(=O)N4CCCCC4)c(Br)c3)n2)c1 | 90
99 | Cc1ccc(C)c(-c2nc(NC(=O)c3ccc(S(=O)(=O)N4CCCCC4)cc3)sc2-c2ccccc2)c1 | 
97 | Cc1cc(C)cc(-c2csc(NC(=O)c3ccc(S(=O)(=O)N4CCCCC4)cc3)n2)c1 | 91
101 | Cc1ccc(C)c(-c2csc(N(C)C(=O)c3ccc(S(=O)(=O)N4CCCCC4)cc3)n2)c1 | 97
264 | CCC#Cc1sc(NC(=O)c2ccc(S(=O)(=O)N3CCCCC3)cc2)nc1-c1cc(C)ccc1C | 103
120 | Cc1ccc(C)c(-c2csc(NC(=O)c3ccc(S(=O)(=O)N4CCCCC4)cc3Br)n2)c1 | 96
98 | Cc1ccc(-c2csc(NC(=O)c3ccc(S(=O)(=O)N4CCCCC4)cc3)n2)cc1C | 
109 | Cc1ccc2c(c1)-c1nc(NC(=O)c3ccc(S(=O)(=O)N4CCCCC4)cc3)sc1C2 | 89
202 | CCCC#Cc1sc(NC(=O)c2ccc(S(=O)(=O)N3CCCCC3)cc2)nc1-c1cc(C)ccc1Br | 95
103 | CCSc1sc(NC(=O)c2ccc(S(=O)(=O)N3CCCCC3)cc2)nc1-c1cc(C)ccc1C | 
185 | Cc1cccc(C)c1-c1csc(NC(=O)c2ccc(S(=O)(=O)N3CCCCC3)cc2)n1 | 100
118 | C#Cc1sc(NC(=O)c2ccc(S(=O)(=O)N3CCCCC3)cc2)nc1-c1cc(C)ccc1C | 111

The next lines start with the compound.

SMILES | Activity [1] [%] | Activity (THP-1) [%]
CCCC1CCN(S(=O)(=O)c2ccc(C(=O)Nc3nc(-c4cc(C)ccc4Br)cs3)cc2)CC1 | 191 | 97
Cc1cccc(-c2csc(NC(=O)c3ccc(S(=O)(=O)N4CCCCC4)cc3)n2)c1 |  | 98
CC(=O)N1CCN(S(=O)(=O)c2ccc(C(=O)Nc3nc(-c4cc(C)ccc4C)cs3)cc2)CC1 | 101 | 114
CCCN(CC)S(=O)(=O)c1ccc(C(=O)Nc2nc(-c3cc(C)ccc3C)cs2)cc1 | 183 | 104
Cc1ccc(C)c(-c2nnc(NC(=O)c3ccc(S(=O)(=O)N4CCCCC4)cc3)s2)c1 |  | 90
CCOC1CCN(S(=O)(=O)c2ccc(C(=O)Nc3nc(-c4cc(C)ccc4C)cs3)cc2)CC1 | 201 | 117
Cc1ccc(C)c(-c2csc(NC(=O)c3ccc(S(=O)(=O)N4CCN(C(=O)OC(C)(C)C)CC4)cc3)n2)c1 | 101 | 132
Cc1ccc(C)c(-c2csc(NC(=O)c3ccc(SC4CCCCC4)cc3)n2)c1 |  | 85
Cc1ccc(C)c(-c2nc(NC(=O)c3ccc(S(=O)(=O)N4CCCCC4)cc3)sc2-c2ccco2)c1 |  | 106
COc1cc(C(=O)Nc2nc(-c3cc(C)ccc3C)cs2)ccc1S(=O)(=O)N1CCCCC1 | 99 | 
Cc1ccc(C)c(-c2csc(NC(=O)c3ccc(S(=O)(=O)N4CCCCC4)s3)n2)c1 | 103 | 97
Cc1ccc(C)c(-c2ccc(NC(=O)c3ccc(S(=O)(=O)N4CCCCC4)cc3)nc2)c1 |  | 93
Cc1ccc(C)c(-c2csc(NC(=O)c3ccc(C(=O)N4CCCCC4)cc3)n2)c1 | 99 | 88
COc1cc(S(=O)(=O)N2CCCCC2)ccc1C(=O)Nc1nc(-c2cc(C)ccc2C)cs1 | 99 | 
O=C(Nc1nc(-c2cccc3ccccc23)cs1)c1ccc(S(=O)(=O)N2CCCCC2)cc1 | 198 | 93
Cc1csc(NC(=O)c2ccc(S(=O)(=O)N3CCCCC3)cc2)n1 |  | 108
CCCC#Cc1sc(NC(=O)c2ccc(S(=O)(=O)N3CCC(CCC)CC3)cc2)nc1-c1cc(C)ccc1Br | 111 | 97
CC(C)(C)c1csc(NC(=O)c2ccc(S(=O)(=O)N3CCCCC3)cc2)n1 | 99 | 113
Cc1ccccc1-c1csc(NC(=O)c2ccc(S(=O)(=O)N3CCCCC3)cc2)n1 |  | 98

SMILES | Activity [1] [%] | Activity (THP-1) [%]
Cc1ccc(C)c(-c2csc(NC(=O)c3ccc(S(=O)(=O)C4CCCCC4)cc3)n2)c1 |  | 82
Cc1ccc(C)c(-c2csc(NS(=O)(=O)c3ccc(C(=O)N4CCCCC4)cc3)n2)c1 | 103 | 69
Cc1ccc(C)c(-c2csc(NCc3ccc(S(=O)(=O)N4CCCCC4)cc3)n2)c1 | 99 | 85
Cc1ccc(C)c(-c2csc(NC(=O)c3ccc(S(=O)(=O)NC4CCCCC4)cc3)n2)c1 |  | 91
CCc1csc(NC(=O)c2ccc(S(=O)(=O)N3CCCCC3)cc2)n1 |  | 120
CCCCN(CCCC)S(=O)(=O)c1ccc(C(=O)Nc2nc(-c3cc(C)ccc3C)cs2)cc1 | 102 | 
CCCc1csc(NC(=O)c2ccc(S(=O)(=O)N3CCCCC3)cc2)n1 |  | 115
C#CCN(C(=O)c1ccc(S(=O)(=O)N2CCCCC2)cc1)c1nc(-c2cc(C)ccc2C)cs1 |  | 102
Cc1ccc(C)c(-c2csc(NC(=O)c3ccc(S(=O)(=O)N4CCCCC4)c([N+](=O)[O-])c3)n2)c1 | 115 | 93
CC(C)(C)Cc1csc(NC(=O)c2ccc(S(=O)(=O)N3CCCCC3)cc2)n1 | 101 | 116
Cc1ccc(C)c(-c2csc(NC(=O)c3ccc(S(=O)(=O)N4CCCCC4)cn3)n2)c1 | 99 | 94
CCCN1CCN(S(=O)(=O)c2ccc(C(=O)Nc3nc(-c4cc(C)ccc4C)cs3)cc2)CC1 |  | 80
CCCN(CCC)S(=O)(=O)c1ccc(C(=O)Nc2nc(-c3cc(C)ccc3C)cs2)cc1 | 167 | 96
Cc1ccc(C)c(-c2cccc(NC(=O)c3ccc(S(=O)(=O)N4CCCCC4)cc3)n2)c1 |  | 94
Cc1ccc(C)c(-c2csc(NC(=O)c3ccc(S(=O)(=O)N4CCNCC4)cc3)n2)c1 | 101 | 121
Cc1ccc(C)c(-c2csc(NC(=O)c3cccc(C(=O)N4CCCCC4)c3)n2)c1 |  | 88
CCN(c1ccccc1)S(=O)(=O)c1ccc(C(=O)Nc2nc(-c3cc(C)ccc3C)cs2)cc1 | 105 | 81
Cc1ccc(C)c(-c2csc(NC(=O)c3ccc(S(=O)(=O)N4CCCCC4)nc3)n2)c1 |  | 89
Cc1ccc(C)c(-c2ccc(NC(=O)c3ccc(S(=O)(=O)N4CCCCC4)cc3)cn2)c1 |  | 93
